According to publication PMC12667952 (bioRxiv, 2025):
Substitutions are numbered along the chain they refer to.

Legend:
[1] = test system: adrenergic receptors; assay: Cerep panel off-target selectivity screen, adrenergic receptors; assay type: binding; conditions: 1 × 10^-5 M
[2] = target: T1, hGlyT2^W215F (Homo sapiens, UniProt Q9Y345, W215F); assay: Reversibility; assay type: cell-based
T1 sequence (Q9Y345 1-797 W215F): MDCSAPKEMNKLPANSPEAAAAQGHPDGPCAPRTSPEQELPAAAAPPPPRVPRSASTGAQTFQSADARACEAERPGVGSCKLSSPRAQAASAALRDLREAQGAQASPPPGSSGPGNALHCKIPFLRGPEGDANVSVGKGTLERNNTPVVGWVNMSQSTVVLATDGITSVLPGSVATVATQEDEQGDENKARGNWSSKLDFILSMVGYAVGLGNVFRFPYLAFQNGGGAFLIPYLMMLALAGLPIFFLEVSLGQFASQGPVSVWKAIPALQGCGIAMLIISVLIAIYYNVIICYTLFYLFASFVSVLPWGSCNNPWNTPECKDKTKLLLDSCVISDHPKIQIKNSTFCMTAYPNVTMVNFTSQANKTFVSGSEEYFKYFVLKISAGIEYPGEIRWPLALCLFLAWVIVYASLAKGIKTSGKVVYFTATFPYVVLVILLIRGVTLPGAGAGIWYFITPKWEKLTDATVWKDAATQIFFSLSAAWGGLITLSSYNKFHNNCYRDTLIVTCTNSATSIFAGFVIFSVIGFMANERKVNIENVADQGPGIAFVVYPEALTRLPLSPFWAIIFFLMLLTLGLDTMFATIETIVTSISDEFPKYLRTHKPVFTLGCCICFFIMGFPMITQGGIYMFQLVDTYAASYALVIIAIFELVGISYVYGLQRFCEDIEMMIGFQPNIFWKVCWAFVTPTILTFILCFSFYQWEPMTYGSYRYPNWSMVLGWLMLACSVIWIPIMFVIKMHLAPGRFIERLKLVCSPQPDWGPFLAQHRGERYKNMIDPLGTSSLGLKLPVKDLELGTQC

[3] = target: T2, hGlyT2^WT (Homo sapiens, UniProt Q9Y345); assay: Reversibility; assay type: cell-based; conditions: washout, hGlyT2^WT
T2 sequence (Q9Y345 1-797): T1 sequence (Q9Y345 1-797 W215F) with F215W
How it was run: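 Xenopus oocytes injected with 20 ng hGlyT2 WT cRNA and held 3–6 days at 18 °C. Glycine currents recorded by two-electrode voltage clamp at −60 mV. Test compound applied at a single concentration (10 μM maximum), then washed out. Recovery of 30 µM glycine-evoked currents followed to 30 min, normalised to pre-inhibitor current. n ≥ 5 from at least two frogs.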

[4] = target: T2, hGlyT2^WT; assay: Sodium dependence of inhibition of glycine transport currents; assay type: cell-based; conditions: 300 μM glycine
[5] = target: T3, hGlyT2^D633E (Homo sapiens, UniProt Q9Y345, D633E); assay: Reversibility; assay type: cell-based
T3 sequence (Q9Y345 1-797 D633E): T1 sequence (Q9Y345 1-797 W215F) with F215W, D633E

[6] = test system: muscarinic receptors; assay: Cerep panel off-target selectivity screen, muscarinic receptors; assay type: binding; conditions: 1 × 10^-5 M
[7] = Study 2: in-life plasma and CNS drug exposure study in male C57BL/6 mice; assay type: in vivo, mouse; conditions: 50 mg/kg i.p., 30 min
How it was run: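 Contract in-life study in male C57BL/6 mice (22 ± 2 g), acclimated for 3 days. Plasma and brain sampled at 30 and 120 min post-injection. Unbound plasma and brain concentrations calculated.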

## CN(C)C1(CNC(=O)c2ccc3c(c2)CCN3C(=O)c2ccccc2)CCOCC1 [RPI-GLYT2–82, 1-benzoyl-N-((4-(dimethylamino)tetrahydro-2H-pyran-4-yl)methyl)indoline-5-carboxamide]
[1]
  Activity at adrenergic receptors: inactive
[2]
  Washout of inhibitor from hGlyT2^W215F: almost immediate
[3]
  Reversibility of inhibition (recovery of glycine-induced currents): recovered to pre-inhibition levels within five minutes
[4]; IC50 at 20 mM Na+, 20 mM Na+, choline chloride substitute
  IC50: 159 nM
[4]; IC50 at 100 mM Na+, 100 mM Na+
  IC50: 279 nM
[5]
  Washout of inhibitor from hGlyT2^D633E: almost immediate
[6]
  Activity at muscarinic receptors: inactive
[7]
  Cu,b, calculated unbound concentration in brain: 597.89 nM
